Our source for the IC50, Ratio IC50 and inhibition values is ChEMBL document CHEMBL1144856, “Design, synthesis, and biological evaluation of 1-(4-sulfamylphenyl)-3-trifluoromethyl-5-indolyl pyrazolines as cyclooxygenase-2 (COX-2) and lipoxygenase (LOX) inhibitors” (Bioorg Med Chem, 2008).

Where only a bound is given, the exact number is not on record here.

Assay [1] concerns the target T1, Prostaglandin G/H synthase 1 (Ovis aries, UniProt P05979).
T1 sequence (P05979 whole entry): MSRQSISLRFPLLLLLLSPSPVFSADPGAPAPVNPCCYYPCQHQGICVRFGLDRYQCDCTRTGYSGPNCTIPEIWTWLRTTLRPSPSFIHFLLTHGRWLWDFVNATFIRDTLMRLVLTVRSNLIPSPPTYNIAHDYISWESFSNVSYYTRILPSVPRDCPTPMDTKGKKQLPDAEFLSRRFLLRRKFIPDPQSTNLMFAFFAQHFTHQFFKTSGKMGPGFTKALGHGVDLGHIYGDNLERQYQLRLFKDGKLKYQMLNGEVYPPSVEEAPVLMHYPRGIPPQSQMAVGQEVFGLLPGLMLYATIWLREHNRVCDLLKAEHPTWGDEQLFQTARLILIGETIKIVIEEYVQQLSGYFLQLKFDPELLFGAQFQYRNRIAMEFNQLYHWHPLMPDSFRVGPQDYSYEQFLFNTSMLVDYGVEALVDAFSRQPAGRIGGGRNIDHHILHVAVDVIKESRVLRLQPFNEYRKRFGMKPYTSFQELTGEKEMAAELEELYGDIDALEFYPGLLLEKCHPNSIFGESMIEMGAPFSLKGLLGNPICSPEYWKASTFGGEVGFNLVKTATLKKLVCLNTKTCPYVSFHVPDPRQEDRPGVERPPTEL
The experiment in a line: Inhibition of ovine COX1 by enzyme immuno assay. The method, boiled down: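 Hematin-reconstituted purified ovine COX-1 (six units) in 0.1 M Tris-HCl pH 8.0 with 5 mM EDTA and 2 mM phenol. Pre-incubated 1 h at room temperature with inhibitor in DMSO, then arachidonic acid added for 2 min at 37 °C. PGH2 was reduced with stannous chloride and PGF2α measured by EIA. Run in duplicate; IC50 is the mean of the duplicates.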

The species entered for assay [2] is Ovis aries. The experiment in a line: Selectivity ratio of IC50 for ovine COX1 to IC50 for ovine COX2. The method, boiled down:
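Purified hematin-reconstituted ovine COX-1 and COX-2 (six units each) in Tris–HCl 0.1 M pH 8.0, 5 mM EDTA, 2 mM phenol. Enzymes were preincubated 1 h at room temperature with inhibitor in DMSO, then given arachidonic acid for 2 min at 37 °C. PGF2α from SnCl2 reduction of PGH2 was read by EIA. IC50s are means of duplicates; ratio is COX-1 IC50/COX-2 IC50.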

In assay [3] the target is T2, Polyunsaturated fatty acid lipoxygenase ALOX12 (Homo sapiens) (UniProt P18054).
T2 sequence (whole entry): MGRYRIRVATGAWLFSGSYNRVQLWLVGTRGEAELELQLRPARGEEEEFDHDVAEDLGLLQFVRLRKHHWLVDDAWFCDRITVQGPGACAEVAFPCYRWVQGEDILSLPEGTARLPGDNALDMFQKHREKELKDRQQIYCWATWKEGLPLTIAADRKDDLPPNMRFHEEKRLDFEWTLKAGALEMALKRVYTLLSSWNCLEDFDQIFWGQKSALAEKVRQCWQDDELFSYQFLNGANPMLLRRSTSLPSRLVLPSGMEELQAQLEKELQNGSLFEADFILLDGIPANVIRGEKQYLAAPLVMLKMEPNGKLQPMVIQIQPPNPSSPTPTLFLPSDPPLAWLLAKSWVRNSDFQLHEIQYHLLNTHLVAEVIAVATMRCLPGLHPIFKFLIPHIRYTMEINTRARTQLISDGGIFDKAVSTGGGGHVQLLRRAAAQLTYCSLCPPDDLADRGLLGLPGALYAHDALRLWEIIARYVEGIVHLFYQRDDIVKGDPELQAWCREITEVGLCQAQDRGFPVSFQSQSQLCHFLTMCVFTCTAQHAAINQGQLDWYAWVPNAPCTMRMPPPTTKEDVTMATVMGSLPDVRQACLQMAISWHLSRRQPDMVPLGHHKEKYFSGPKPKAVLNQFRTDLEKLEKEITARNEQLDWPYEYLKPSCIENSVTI
The experiment in a line: Inhibition of LOX12 from human platelets at 10 uM by enzyme immuno assay. The method, boiled down:
(§1)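 Run by a contract lab. Enzyme sources: human PBML cells (LOX-5), human platelets (LOX-12), rabbit reticulocytes (LOX-15). Substrates: endogenous arachidonic acid (LOX-5), added arachidonic acid (LOX-12), linoleic acid (LOX-15). Inhibition read as LTB4 (LOX-5), 12-HETE (LOX-12) or 15-HETE (LOX-15), quantified by EIA and spectrophotometrically.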

Assay [4] addresses T3, Polyunsaturated fatty acid 5-lipoxygenase (Homo sapiens) (UniProt P09917).
T3 sequence (whole entry): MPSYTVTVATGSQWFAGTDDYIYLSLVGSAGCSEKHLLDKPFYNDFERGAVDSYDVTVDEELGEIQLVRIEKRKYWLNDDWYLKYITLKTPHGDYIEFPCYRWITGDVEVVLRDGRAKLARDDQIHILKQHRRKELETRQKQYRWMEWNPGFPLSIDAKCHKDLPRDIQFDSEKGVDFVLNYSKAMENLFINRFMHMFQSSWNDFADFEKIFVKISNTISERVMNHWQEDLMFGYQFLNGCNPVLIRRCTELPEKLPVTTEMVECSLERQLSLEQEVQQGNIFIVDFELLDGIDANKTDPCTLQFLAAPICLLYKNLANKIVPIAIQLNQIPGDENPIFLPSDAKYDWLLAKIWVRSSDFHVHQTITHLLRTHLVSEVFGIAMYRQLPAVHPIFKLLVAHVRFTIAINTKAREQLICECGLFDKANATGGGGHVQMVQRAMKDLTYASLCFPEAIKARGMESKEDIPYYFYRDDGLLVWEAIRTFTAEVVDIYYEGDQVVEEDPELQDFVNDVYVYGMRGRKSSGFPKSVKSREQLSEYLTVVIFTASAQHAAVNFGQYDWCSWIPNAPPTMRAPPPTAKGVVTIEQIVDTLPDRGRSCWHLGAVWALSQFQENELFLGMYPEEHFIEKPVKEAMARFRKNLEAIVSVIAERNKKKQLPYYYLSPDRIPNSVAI
Put plainly: Inhibition of LOX5 from human PBML cells at 10 uM by enzyme immuno assay. The assay is classed as cell-based. The method, boiled down:
as §1

Assay [5] addresses T4, Polyunsaturated fatty acid lipoxygenase ALOX15 (Oryctolagus cuniculus) (UniProt P12530).
T4 sequence (whole entry): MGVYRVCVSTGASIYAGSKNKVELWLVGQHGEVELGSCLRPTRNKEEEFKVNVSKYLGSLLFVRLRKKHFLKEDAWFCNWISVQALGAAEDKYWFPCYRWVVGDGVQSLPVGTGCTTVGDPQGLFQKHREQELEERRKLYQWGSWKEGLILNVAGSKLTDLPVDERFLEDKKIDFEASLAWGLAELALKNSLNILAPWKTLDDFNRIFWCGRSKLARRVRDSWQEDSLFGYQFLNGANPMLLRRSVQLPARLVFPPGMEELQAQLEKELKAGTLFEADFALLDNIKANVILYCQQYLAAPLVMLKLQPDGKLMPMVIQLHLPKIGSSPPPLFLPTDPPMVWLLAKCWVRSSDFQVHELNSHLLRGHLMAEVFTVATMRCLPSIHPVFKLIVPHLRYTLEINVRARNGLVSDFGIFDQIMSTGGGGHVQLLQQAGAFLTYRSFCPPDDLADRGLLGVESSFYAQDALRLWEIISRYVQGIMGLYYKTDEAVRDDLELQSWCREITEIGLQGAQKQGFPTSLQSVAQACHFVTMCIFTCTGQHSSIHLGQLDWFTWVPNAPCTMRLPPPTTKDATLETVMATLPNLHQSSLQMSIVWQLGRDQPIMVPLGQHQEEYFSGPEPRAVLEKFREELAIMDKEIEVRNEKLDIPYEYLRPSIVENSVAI
The experiment in a line: Inhibition of LOX15 from rabbit reticulocytes at 10 uM by enzyme immuno assay. The method, boiled down: as §1

`COc1cccc2[nH]cc(C3CC(C(F)(F)F)=NN3c3ccc(S(N)(=O)=O)cc3)c12` (centres undefined) had an IC50 in assay [1] greater than 100 µM. Further, in assay [2], the Ratio IC50 worked out at 12. `N#Cc1ccc2c(C3CC(C(F)(F)F)=NN3c3ccc(S(N)(=O)=O)cc3)c[nH]c2c1` (centres undefined) came in with an IC50 in assay [1] greater than 100 µM. Moreover, the Ratio IC50 in assay [2] is 0. On to `NS(=O)(=O)c1ccc(N2N=C(C(F)(F)F)CC2c2c[nH]c3ccc(C(=O)O)cc23)cc1` (centres undefined), for which the IC50 in assay [1] is greater than 100 µM. In addition, the Ratio IC50 in assay [2] turned out to be 0. Regarding `NS(=O)(=O)c1ccc(N2N=C(C(F)(F)F)CC2c2c[nH]c3c(Cl)cccc23)cc1` (single isomer, unassigned; enantiomer 1) [listing 1 of 2 here], the Ratio IC50 in assay [2] is greater than 345.

The compound `NS(=O)(=O)c1ccc(N2N=C(C(F)(F)F)CC2c2c[nH]c3cc([N+](=O)[O-])ccc23)cc1` (centres undefined) came in with an IC50 in assay [1] greater than 100 µM. Further, in assay [2], the Ratio IC50 was 0.

`NS(=O)(=O)c1ccc(N2N=C(C(F)(F)F)CC2c2c[nH]c3ccccc23)cc1` (single isomer, unassigned; enantiomer 1) [listing 1 of 2 here] had an IC50 in assay [1] greater than 100 µM. Regarding `NS(=O)(=O)c1ccc(N2N=C(C(F)(F)F)CC2c2c[nH]c3c(Cl)cccc23)cc1` (single isomer, unassigned; enantiomer 1) [listing 2 of 2 here], in assay [1], the IC50 was greater than 100 µM. In the case of `Cc1[nH]c2cc(Cl)ccc2c1C1CC(C(F)(F)F)=NN1c1ccc(S(N)(=O)=O)cc1` (centres undefined), the IC50 in assay [1] was greater than 100 µM. Further, the Ratio IC50 in assay [2] was greater than 17. On to `NS(=O)(=O)c1ccc(N2N=C(C(F)(F)F)CC2c2c[nH]c3ccc(F)cc23)cc1` (centres undefined), for which, in assay [1], the IC50 was greater than 100 µM. The Ratio IC50 in assay [2] is greater than 8. With `NS(=O)(=O)c1ccc(N2N=C(C(F)(F)F)CC2c2c[nH]c3c(Cl)cccc23)cc1` (single isomer, unassigned; enantiomer 2) [listing 1 of 2 here], the IC50 in assay [1] was greater than 100 µM. For `Nc1cccc2c(C3CC(C(F)(F)F)=NN3c3ccc(S(N)(=O)=O)cc3)c[nH]c12` (centres undefined), in assay [1], the IC50 was greater than 100 µM. In addition, the Ratio IC50 in assay [2] was greater than 42. `NS(=O)(=O)c1ccc(N2N=C(C(F)(F)F)CC2c2c[nH]c3ccccc23)cc1` (single isomer, unassigned; enantiomer 2) [listing 1 of 2 here] had an IC50 in assay [1] greater than 100 µM. Consider `NS(=O)(=O)c1ccc(N2N=C(C(F)(F)F)CC2c2c[nH]c3ccccc23)cc1` (single isomer, unassigned; enantiomer 1) [listing 2 of 2 here], for which the Ratio IC50 in assay [2] is greater than 119.

As for `CS(=O)(=O)c1ccc(C2=C(c3ccccc3)C(=O)OC2)cc1`, the results for the inhibition in assay [3], in assay [4] and in assay [5] were -2%, 11% and 6%, respectively. In assay [1], `NS(=O)(=O)c1ccc(N2N=C(C(F)(F)F)CC2c2c[nH]c3c(Cl)cccc23)cc1` (stereo in doubt; 5f) displayed an IC50 greater than 100 µM. In assay [1], `Nc1ccc2[nH]cc(C3CC(C(F)(F)F)=NN3c3ccc(S(N)(=O)=O)cc3)c2c1` (centres undefined) displayed an IC50 greater than 100 µM. Besides, the Ratio IC50 in assay [2] was greater than 118. In the case of `Cc1ccc(-c2cc(C(F)(F)F)nn2-c2ccc(S(N)(=O)=O)cc2)cc1`, the results for the inhibition in assay [3] and in assay [5] were 7% and 22%, respectively.

Compound `NS(=O)(=O)c1ccc(N2N=C(C(F)(F)F)CC2c2c[nH]c3ccccc23)cc1` (stereo in doubt; 5a) came in with an IC50 in assay [1] greater than 100 µM.

Compound `NS(=O)(=O)c1ccc(N2N=C(C(F)(F)F)CC2c2c[nH]c3c([N+](=O)[O-])cccc23)cc1` (centres undefined) returned an IC50 in assay [1] greater than 100 µM. Besides, the Ratio IC50 in assay [2] stood at 0. `NS(=O)(=O)c1ccc(N2N=C(C(F)(F)F)CC2c2c[nH]c3cc(F)ccc23)cc1` (centres undefined) displayed an IC50 in assay [1] greater than 100 µM. Also, in assay [2], the Ratio IC50 is 0.

For the compound `NS(=O)(=O)c1ccc(N2N=C(C(F)(F)F)CC2c2c[nH]c3ccc([N+](=O)[O-])cc23)cc1` (centres undefined), the IC50 in assay [1] is greater than 100 µM. Besides, the Ratio IC50 in assay [2] was determined as 2. The corresponding values for `Nc1cccc2[nH]cc(C3CC(C(F)(F)F)=NN3c3ccc(S(N)(=O)=O)cc3)c12` (centres undefined) are greater than 100 µM and 0. In the case of `NS(=O)(=O)c1ccc(N2N=C(C(F)(F)F)CC2c2c[nH]c3cc(Br)ccc23)cc1` (centres undefined), in assay [1], the IC50 is greater than 100 µM. Moreover, the Ratio IC50 in assay [2] was greater than 23. In the case of `NS(=O)(=O)c1ccc(N2N=C(C(F)(F)F)CC2c2c[nH]c3ccc(Cl)cc23)cc1` (centres undefined), in assay [1], the IC50 is greater than 100 µM. In assay [2], the Ratio IC50 was greater than 3. In assay [1], `NS(=O)(=O)c1ccc(-n2nc(C(F)(F)F)cc2-c2c[nH]c3ccccc23)cc1` gave an IC50 greater than 100 µM. The Ratio IC50 in assay [2] stood at 0. Take `NS(=O)(=O)c1ccc(N2N=C(C(F)(F)F)CC2c2c[nH]c3c(Cl)cccc23)cc1` (single isomer, unassigned; enantiomer 2) [listing 2 of 2 here]: the Ratio IC50 in assay [2] is greater than 1. Still for that read-out and setting: with `NS(=O)(=O)c1ccc(N2N=C(C(F)(F)F)CC2c2c[nH]c3ccccc23)cc1` (single isomer, unassigned; enantiomer 2) [listing 2 of 2 here] the figure was greater than 8. With `Nc1ccc2c(C3CC(C(F)(F)F)=NN3c3ccc(S(N)(=O)=O)cc3)c[nH]c2c1` (centres undefined), the IC50 in assay [1] was greater than 100 µM. Besides, the Ratio IC50 in assay [2] was found to be 14.

As to `N#Cc1ccc2[nH]cc(C3CC(C(F)(F)F)=NN3c3ccc(S(N)(=O)=O)cc3)c2c1` (centres undefined), the IC50 in assay [1] was greater than 100 µM. For the same compound, in assay [2], the Ratio IC50 amounted to 0.
